Screening results from PubChem.
KCNQ1 inh: human KCNQ1 channel inhibition. B-score at 10 µM. P51787. CHO-K1 KCNQ1, FluxOR thallium flux fluorescence; active compounds read high. 1.3% of 310,000 active;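 active = compounds whose thallium flux B-score, printed positive for inhibition, exceeds three library SD while starting fluorescence stays within three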;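 also: channel opened by potassium depolarization with thallium stimulus after 20 min compound exposure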
KCNK9 inh: human KCNK9 channel inhibition; B-score at 10 µM; HEK293 KCNK9, FluxOR thallium flux fluorescence; active compounds read low; Q9NPC2; 1.2% of 310,000 active;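 active = ratio B-score over 3 SD below the library mean, with starting fluorescence within 5 SD of its mean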;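 also: negative B-score means less thallium flux so channel inhibition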
Kir21 block: blocks the mouse Kir2.1 inward-rectifier potassium channel. B-score at 10 µM. HEK293-Kir2.1, FluxOR thallium flux fluorescence; active compounds read low. P35561. 0.85% of 310,000 active;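 active = fluorescence ratio B-score at or below minus 3 SD of library scores, with starting-brightness B-score within 2 SD, cut at about -4.2 in these data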;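 also: channel flux triggered by added potassium and thallium sulfate stimulus; B-score of peak minus minimum fluorescence over baseline after thallium stimulus; more negative B-score means stronger Kir2.1 block with less thallium influx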
KCNK3 block: human KCNK3 channel inhibition, primary screen; 0.84% of 340,000 active; O14649; CHO-KCNK3 thallium flux, FluxOR fluorescence; active compounds read low; B-score at 10 µM;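 active = B-score under library mean minus 4 SD, starting fluorescence ratio at most library mean plus 5 SD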;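 also: more negative B-score means stronger inhibition of thallium flux through KCNK3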
Target sequence (O14649 whole entry, looked up): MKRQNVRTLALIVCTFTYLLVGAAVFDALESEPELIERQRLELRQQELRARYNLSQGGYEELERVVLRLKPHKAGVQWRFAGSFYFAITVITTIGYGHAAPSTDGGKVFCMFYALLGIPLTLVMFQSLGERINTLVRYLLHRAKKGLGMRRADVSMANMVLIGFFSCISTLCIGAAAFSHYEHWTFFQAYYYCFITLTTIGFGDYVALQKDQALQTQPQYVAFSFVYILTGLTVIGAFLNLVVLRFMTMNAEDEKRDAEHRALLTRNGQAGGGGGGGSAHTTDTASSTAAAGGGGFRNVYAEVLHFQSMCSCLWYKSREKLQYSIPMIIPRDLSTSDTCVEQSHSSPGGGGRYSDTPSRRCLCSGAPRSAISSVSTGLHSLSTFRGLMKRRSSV
KCNQ1 act: human KCNQ1 channel potentiation or activation | CHO-K1 KCNQ1, thallium flux FluxOR fluorescence; active compounds read high | B-score at 10 µM | 0.35% of 310,000 active | AID 2648;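 active = fluorescence ratio B-score, a plate-corrected score, at least three library SD, with initial intensity B-score within 5 SD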
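Medium – assay buffer, equal DMSO in all wells · Material – CHO-K1 cell line with stable KCNQ1 potassium channel expression · Signal – kinetic FluxOR thallium fluorescence, 10-s 1-Hz baseline, 110-s post-stimulus read · Compound – single concentration per compound, DMSO matched to controls · Schedule – 37 °C overnight plating, 90-min dark dye load, 20-min compound pretreatment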
hERG protect: compounds protecting human hERG from proarrhythmic drug block | CHO-hERG, FluxOR thallium flux, dofetilide IC70 present | activation (rescue from dofetilide block), less the hit threshold, % at 10 µM | 0.51% of 310,000 active;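 active = activation above the mean of controls blocked by dofetilide plus 5 SD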;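 also: thallium influx through hERG after potassium depolarization seen as dye fluorescence rise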
The depositor's hits bear a star; i = inactive; x = no result given. The list is not random: actives were taken first. Their share in the collection is about 3.7%.

SMILES	KCNQ1 inh	KCNK9 inh	Kir21 block	KCNK3 block	KCNQ1 act	hERG protect
N/C(CSc1nc(-c2ccccc2)c(-c2ccccc2)o1)=N\O	8*	-7.2*	0.03	i	i	-12
O=C(Nc1ccc(Br)c2ccccc12)c1ccc2ccccc2c1O	7*	i	0.37	i	i	-28
COCCn1c(Cc2ccccc2)nnc1SC(C)C(=O)NC1CC1 (stereo not drawn)	x	x	x	i	x	x
CN(C)c1cc(N/N=C/c2ccc(Cl)cc2)nc(N(C)C)n1	7*	i	-0.28	i	i	-11
CCOC(=O)c1c(NC(=O)CSc2nnc(-c3c[nH]c4ccccc34)n2CCOC)sc2c1CCCCC2	i	i	0.12	i	i	-6
Cc1ccc(/C=C2\SC(=S)N(NS(=O)(=O)c3ccc(C)cc3)C2=O)cc1	i	i	0.68	i	27*	-5
Oc1c(Br)cc(Br)cc1/C=N/n1c(-c2ccccc2)n[nH]c1=S	i	i	0.41	i	12*	-18
COc1c2c(c3c(c1OC)c(=O)c1ccccc1n3C)OCO2	x	x	x	i	x	x
CS(=O)(=O)N(CC(=O)N1CCOCC1)c1cc(C(F)(F)F)ccc1Cl	i	i	1.2	i	i	7.3*
CCn1cc(C(=O)NCCCN(CC(C)C)CC(C)C)c(=O)c2cc(S(=O)(=O)N(C)C3CCCCC3)ccc21	i	i	3	i	i	-9
CC(OC(=O)Cc1c[nH]c2ccccc12)C(=O)Nc1ccccc1[N+](=O)[O-] (stereo not drawn)	i	i	-6.5*	i	i	-20
O=S(=O)(CCSc1ccccn1)c1nc2ccccc2s1	6*	i	0.75	i	i	-18
Cc1ccc(OCC(=O)NC2CCSc3ccccc32)cc1 (stereo not drawn)	i	i	-0.06	i	i	-15
Cc1sc2ncnc(N3CCC(C(=O)NNC(=O)c4ccc(Cl)cc4)CC3)c2c1C	i	i	1.1	i	i	-15
COC(=O)c1c(NC(=O)CCNCc2ccco2)sc2c1CCC2	i	i	-8.1*	i	i	-10
O=C(NNC(=S)NC(=O)c1sc2ccccc2c1Cl)c1ccc(Cl)cc1	i	i	0.21	i	62*	44*
C=C1C(=O)C=C2CN(C(=O)c3ccccc3)[C@@](Cc3ccc(F)cc3)(C(=O)OC)[C@@H]12	i	i	-4.5*	i	17*	-26
Cc1cccc(CSc2nnc([C@@H]3CCCN3C(=O)OC(C)(C)C)o2)c1	i	i	-6*	i	i	-14
O=[N+]([O-])c1ccc(N/N=C2\CC3CC=CC23)c([N+](=O)[O-])c1 (stereo not drawn)	9*	i	1.9	i	i	-15
C[C@@H](OC(=O)c1[nH]cnc1C(=O)NCc1ccc(CNC(=O)OC(C)(C)C)cc1)c1ccccc1	x	x	x	i	x	x
CCc1nc2ccccc2nc1N1CCN(S(=O)(=O)c2ccccc2)CC1	i	i	1.3	i	i	-8
CC1CCN(S(=O)(=O)c2ccc(NC(=O)CN3C(=O)NC(C)(c4ccccc4)C3=O)cc2)CC1 (stereo not drawn)	i	i	0.98	i	i	-11
Cc1cccc(C(=O)NNC(=O)C(=O)NC(C)(C)C)c1	i	i	0.81	i	i	-2
O=C(CCc1ccccc1)Nc1ccc2c(c1)C(=O)OC2	i	i	-2	i	i	-4
COc1ccc(NC(=S)NC(=O)c2csnn2)cc1	i	i	-0.43	i	24*	16*
O=C(COC(=O)Cc1c[nH]c2ccccc12)NC1CCCCC1	i	i	-7*	i	i	-2
O=C1CCN2C=Nc3cccc4ccc1c2c34	25*	i	-15	i	i	-48
CC(C)(C)CC(=O)Nc1ccc(-c2cn3cccnc3n2)cc1	i	i	0.63	i	i	-1
COC(=O)[C@@]1(Cc2ccc(F)cc2)[C@H]2c3cc(C(=O)N(C)C)n(Cc4ccc(OC)c(OC)c4)c3C[C@H]2CN1C(=O)c1ccccc1	i	i	0.47	x	i	-9
